Source: PMC3169777 (European Journal of Clinical Pharmacology, 2011)
Read-outs that look alike come from different tables or passages of the source. One block for each compound: values may come before it.

How the values were obtained:
[1] = tested on: human hepatic transporters; settings: preclinical models, cited from earlier work
bile salts = settings: rats, ref Actelion Pharmaceuticals, data on file, cited from earlier work
ETA receptors = settings: isolated rat aortic and tracheal preparations; cited from earlier work
ETB receptors = settings: isolated rat aortic and tracheal preparations; cited from earlier work
ETA and ETB receptors = settings: cited from earlier work
[2] = Simulation of multiple-dose profiles using the single-dose data; parameters: species or system human; settings: once-a-day regimen, data not shown
[3] = rats; cited from earlier work
[4] = Metabolic profiling of plasma and urine; assay type: in vivo, human; settings: pooled urine of two subjects, 600-mg dose group
[5] = tested on: patients with treatment-resistant hypertension; settings: cited from earlier work
total bile salts = assay: Serum total bile salts; assay type: in vivo, human
Summary of the method: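 Venous blood was drawn predose and at 1, 2, 3 and 4 h in fasted subjects, with no later draws because of a meal. Tubes without anticoagulant stood 30 min at room temperature, were spun 10 min at 1,500 g, 4°C, and serum was kept at −20°C. An enzymatic assay was used (detection limit 1 μmol/l). AUC0–4h was derived non-compartmentally and compared with placebo by ANOVA (P < 0.05).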

[6] = assay type: in vivo; settings: male, human, plasma, plasma macitentan
Summary of the method: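 Single fasted doses of 0.2–600 mg were given, 6 active subjects per group. EDTA plasma was spun 10 min at 1,500 g, 4°C, and stored at −20°C. Sampling ran to 48 h, or 144 h for the 300 and 600 mg groups. Parent and metabolite were quantified by validated LC-MS/MS (linear 1–2,000 ng/ml, LOQ 1.0 ng/ml). Cmax, tmax, AUC and t1/2 were derived non-compartmentally.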

healthy male subjects = assay: Safety and tolerability; assay type: in vivo, human; settings: for Abdominal pain: number of subjects reporting adverse event / Back pain: number of subjects reporting adverse event / Flushing: number of subjects reporting adverse event / Headache: number of subjects reporting adverse event / Hepatic function abnormal: number of subjects reporting adverse event / Leukocytosis: number of subjects reporting adverse event / Nasopharyngitis: number of subjects reporting adverse event / Nausea: number of subjects reporting adverse event / Neck pain: number of subjects reporting adverse event / Rhinitis: number of subjects reporting adverse event / Vomiting: number of subjects reporting adverse event: n = 6
Summary of the method: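 Double-blind, randomised, placebo-controlled single-ascending-dose design in healthy males: new group of 8 per level (6 active, 2 placebo), doses 0.2–600 mg, fasted. Next dose given only after safety review. Confinement from about 12 h predose to 48 h postdose. Adverse events, vital signs, 12-lead ECG, clinical laboratory and physical examination recorded. Descriptive analysis with placebo subjects pooled.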

Structure (SMILES): Cc1cc2c(cc1CC(=O)c1sccc1S(=O)(=O)Nc1onc(C)c1Cl)OCO2 [sitaxentan, reference compound]
- interaction with human hepatic transporters [1]: substrates of and inhibit human hepatic transporters

Structure (SMILES): COc1ccccc1Oc1c(NS(=O)(=O)c2ccc(C(C)(C)C)cc2)nc(-c2ncccn2)nc1OCCO [bosentan, reference compound]
- effect on plasma bile salts (bile salts; intravenous administration): acute increase in plasma bile salts

- predicted accumulation factor upon repeated dosing [2]: 10
Structure (SMILES): NS(=O)(=O)Nc1ncnc(OCCOc2ncc(Br)cn2)c1-c1ccc(Br)cc1 [ACT-132577]
- fold less potent than macitentan in blocking ETA receptors (ETA receptors): up to 5 fold
- fold less potent than macitentan in blocking ETB receptors (ETB receptors): up to 5 fold
- selectivity for ETA receptors over ETB receptors (ETA and ETB receptors): ~16 fold
- affinity for ETA and ETB receptors compared with macitentan (ETA and ETB receptors; preclinical experiments): lower
- potency as endothelin receptor antagonist compared with macitentan (ETA and ETB receptors; receptor binding and functional assays): less potent
- half-life [3]: 8.5 h
- detection in urine [4]: no macitentan and ACT-132577 could be detected

Structure (SMILES): COc1cc(OC)nc(O[C@H](C(=O)O)C(OC)(c2ccccc2)c2ccccc2)n1 [darusentan]
- oedema or fluid retention, patients affected [5]: 27%

Structure (SMILES): CCCNS(=O)(=O)Nc1ncnc(OCCOc2ncc(Br)cn2)c1-c1ccc(Br)cc1 [macitentan, N-[5-(4-Bromophenyl)-6-(2-(5-bromopyrimidin-2-yloxy)ethoxy)pyrimidin-4-yl]-N′-propylsulfamide]
- effect on serum total bile salts at the lowest dose (total bile salts; single dose 0.2 mg macitentan, P < 0.05 compared with placebo): small but statistically significant effect
- effect on serum total bile salt concentrations (total bile salts; single doses of up to 600 mg, 4-h observation period): no dose-dependent effect
- half-life ([6]; 600 mg, apparent terminal half-life, two higher dose groups (300 and 600 mg)): ~960 min
- Tmax ([6]; tmax in most subjects, individual values): 4 to 12 h
- effect on circulating bile salts (bile salts): does not increase circulating bile salts
- selectivity for ETA receptors over ETB receptors (ETA and ETB receptors): about 50 fold
- increased alanine aminotransferase, times the upper limit of normal (healthy male subjects; one subject, 600 mg macitentan, 7 days after drug administration): ≤ 2 times the upper limit of normal
- Abdominal pain: number of subjects reporting adverse event (healthy male subjects; single dose 0.2 mg macitentan): 0
- Back pain: number of subjects reporting adverse event (healthy male subjects; single dose 0.2 mg macitentan): 0
- Flushing: number of subjects reporting adverse event (healthy male subjects; single dose 0.2 mg macitentan): 0
- Headache: number of subjects reporting adverse event (healthy male subjects; single dose 0.2 mg macitentan): 0
- Hepatic function abnormal: number of subjects reporting adverse event (healthy male subjects; single dose 0.2 mg macitentan): 0
- Leukocytosis: number of subjects reporting adverse event (healthy male subjects; single dose 0.2 mg macitentan): 0
- Nasopharyngitis: number of subjects reporting adverse event (healthy male subjects; single dose 0.2 mg macitentan): 0
- Nausea: number of subjects reporting adverse event (healthy male subjects; single dose 0.2 mg macitentan): 0
- Neck pain: number of subjects reporting adverse event (healthy male subjects; single dose 0.2 mg macitentan): 0
- Rhinitis: number of subjects reporting adverse event (healthy male subjects; single dose 0.2 mg macitentan): 0
- Vomiting: number of subjects reporting adverse event (healthy male subjects; single dose 0.2 mg macitentan): 0
- Abdominal pain: number of subjects reporting adverse event (healthy male subjects; single dose 1 mg macitentan): 0
- Back pain: number of subjects reporting adverse event (healthy male subjects; single dose 1 mg macitentan): 0
- Flushing: number of subjects reporting adverse event (healthy male subjects; single dose 1 mg macitentan): 0
- Headache: number of subjects reporting adverse event (healthy male subjects; single dose 1 mg macitentan): 0
- Hepatic function abnormal: number of subjects reporting adverse event (healthy male subjects; single dose 1 mg macitentan): 0
- Leukocytosis: number of subjects reporting adverse event (healthy male subjects; single dose 1 mg macitentan): 0
- Nasopharyngitis: number of subjects reporting adverse event (healthy male subjects; single dose 1 mg macitentan): 0
- Nausea: number of subjects reporting adverse event (healthy male subjects; single dose 1 mg macitentan): 0
- Neck pain: number of subjects reporting adverse event (healthy male subjects; single dose 1 mg macitentan): 0
- Rhinitis: number of subjects reporting adverse event (healthy male subjects; single dose 1 mg macitentan): 0
- Vomiting: number of subjects reporting adverse event (healthy male subjects; single dose 1 mg macitentan): 0
- Abdominal pain: number of subjects reporting adverse event (healthy male subjects; single dose 5 mg macitentan): 0
- Back pain: number of subjects reporting adverse event (healthy male subjects; single dose 5 mg macitentan): 0
- Flushing: number of subjects reporting adverse event (healthy male subjects; single dose 5 mg macitentan): 0
- Headache: number of subjects reporting adverse event (healthy male subjects; single dose 5 mg macitentan): 0
- Hepatic function abnormal: number of subjects reporting adverse event (healthy male subjects; single dose 5 mg macitentan): 0
- Leukocytosis: number of subjects reporting adverse event (healthy male subjects; single dose 5 mg macitentan): 0
- Nasopharyngitis: number of subjects reporting adverse event (healthy male subjects; single dose 5 mg macitentan): 0
- Nausea: number of subjects reporting adverse event (healthy male subjects; single dose 5 mg macitentan): 0
- Neck pain: number of subjects reporting adverse event (healthy male subjects; single dose 5 mg macitentan): 0
- Rhinitis: number of subjects reporting adverse event (healthy male subjects; single dose 5 mg macitentan): 0
- Vomiting: number of subjects reporting adverse event (healthy male subjects; single dose 5 mg macitentan): 0
- Abdominal pain: number of subjects reporting adverse event (healthy male subjects; single dose 25 mg macitentan): 0
- Back pain: number of subjects reporting adverse event (healthy male subjects; single dose 25 mg macitentan): 0
- Flushing: number of subjects reporting adverse event (healthy male subjects; single dose 25 mg macitentan): 0
- Headache: number of subjects reporting adverse event (healthy male subjects; single dose 25 mg macitentan): 2
- Hepatic function abnormal: number of subjects reporting adverse event (healthy male subjects; single dose 25 mg macitentan): 0
- Leukocytosis: number of subjects reporting adverse event (healthy male subjects; single dose 25 mg macitentan): 0
- Nasopharyngitis: number of subjects reporting adverse event (healthy male subjects; single dose 25 mg macitentan): 1
- Nausea: number of subjects reporting adverse event (healthy male subjects; single dose 25 mg macitentan): 0
- Neck pain: number of subjects reporting adverse event (healthy male subjects; single dose 25 mg macitentan): 0
- Rhinitis: number of subjects reporting adverse event (healthy male subjects; single dose 25 mg macitentan): 0
- Vomiting: number of subjects reporting adverse event (healthy male subjects; single dose 25 mg macitentan): 0
- Abdominal pain: number of subjects reporting adverse event (healthy male subjects; single dose 100 mg macitentan): 0
- Back pain: number of subjects reporting adverse event (healthy male subjects; single dose 100 mg macitentan): 0
- Flushing: number of subjects reporting adverse event (healthy male subjects; single dose 100 mg macitentan): 0
- Headache: number of subjects reporting adverse event (healthy male subjects; single dose 100 mg macitentan): 1
- Hepatic function abnormal: number of subjects reporting adverse event (healthy male subjects; single dose 100 mg macitentan): 0
- Leukocytosis: number of subjects reporting adverse event (healthy male subjects; single dose 100 mg macitentan): 1
- Nasopharyngitis: number of subjects reporting adverse event (healthy male subjects; single dose 100 mg macitentan): 0
- Nausea: number of subjects reporting adverse event (healthy male subjects; single dose 100 mg macitentan): 0
- Neck pain: number of subjects reporting adverse event (healthy male subjects; single dose 100 mg macitentan): 1
- Rhinitis: number of subjects reporting adverse event (healthy male subjects; single dose 100 mg macitentan): 0
- Vomiting: number of subjects reporting adverse event (healthy male subjects; single dose 100 mg macitentan): 0
- Abdominal pain: number of subjects reporting adverse event (healthy male subjects; single dose 300 mg macitentan): 0
- Back pain: number of subjects reporting adverse event (healthy male subjects; single dose 300 mg macitentan): 1
- Flushing: number of subjects reporting adverse event (healthy male subjects; single dose 300 mg macitentan): 0
- Headache: number of subjects reporting adverse event (healthy male subjects; single dose 300 mg macitentan): 2
- Hepatic function abnormal: number of subjects reporting adverse event (healthy male subjects; single dose 300 mg macitentan): 0
- Leukocytosis: number of subjects reporting adverse event (healthy male subjects; single dose 300 mg macitentan): 0
- Nasopharyngitis: number of subjects reporting adverse event (healthy male subjects; single dose 300 mg macitentan): 0
- Nausea: number of subjects reporting adverse event (healthy male subjects; single dose 300 mg macitentan): 0
- Neck pain: number of subjects reporting adverse event (healthy male subjects; single dose 300 mg macitentan): 0
- Rhinitis: number of subjects reporting adverse event (healthy male subjects; single dose 300 mg macitentan): 0
- Vomiting: number of subjects reporting adverse event (healthy male subjects; single dose 300 mg macitentan): 0
- Abdominal pain: number of subjects reporting adverse event (healthy male subjects; single dose 600 mg macitentan): 1
- Back pain: number of subjects reporting adverse event (healthy male subjects; single dose 600 mg macitentan): 0
- Flushing: number of subjects reporting adverse event (healthy male subjects; single dose 600 mg macitentan): 1
- Headache: number of subjects reporting adverse event (healthy male subjects; single dose 600 mg macitentan): 5
- Hepatic function abnormal: number of subjects reporting adverse event (healthy male subjects; single dose 600 mg macitentan): 1
- Leukocytosis: number of subjects reporting adverse event (healthy male subjects; single dose 600 mg macitentan): 0
- Nasopharyngitis: number of subjects reporting adverse event (healthy male subjects; single dose 600 mg macitentan): 0
- Nausea: number of subjects reporting adverse event (healthy male subjects; single dose 600 mg macitentan): 2
- Neck pain: number of subjects reporting adverse event (healthy male subjects; single dose 600 mg macitentan): 0
- Rhinitis: number of subjects reporting adverse event (healthy male subjects; single dose 600 mg macitentan): 2
- Vomiting: number of subjects reporting adverse event (healthy male subjects; single dose 600 mg macitentan): 2
- maximum tolerated dose (healthy male subjects; single dose, healthy male subjects): 300 mg
- effects on vital signs, ECG and clinical laboratory variables (healthy male subjects; single doses 0.2 to 600 mg): no clinically significant drug-related effects
- predicted accumulation factor upon repeated dosing [2]: 1.7
- half-life [3]: 2 h
- volume of distribution [3]: 1 L/kg
- detection in urine [4]: no macitentan and ACT-132577 could be detected
- inhibition of human hepatic transporters ([1]; ref Actelion Pharmaceuticals, data on file): did not inhibit
